Assay outcomes from PubChem.
rCAG binder: binders of r(CAG) RNA repeats, primary screen, biochemical, fluorescence. 370,000 compounds, 1.3% hits. inhibition, % at 3 µM. r(CAG) RNA repeat, TO-PRO-1 dye displacement fluorescence;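 active = inhibition above the plate cutoff, the mean of all test compounds on that plate plus 3 SD, cut at about 35% in these data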;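 also: higher means more dye released from RNA so lower well fluorescence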
UHRF1 binding: UHRF1 methylated DNA binding inhibitors, primary screen, counter-screen for MBD2 inhibitor project, biochemical, TR-FRET, human UHRF1, single concentration | E3 ubiquitin-protein ligase UHRF1 (Homo sapiens), Q96T88 | UHRF1 binding to methylated oligo | inhibition, % at 4.4 µM | 370,000 compounds, 0.75% hits | AID 687016, 2013; in the data active = inhibition above about 21%;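 also: UHRF1 SRA domain binding a hemimethylated CpG hairpin DNA probe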
ATG4B inhibitor: ATG4B protease inhibitors, primary screen, biochemical, fluorescence, uHTS; inhibition, % at 8.33 µM; ATG4B cleavage of LC3-PLA2, NBD-HPC fluorescence, 1 h; Cysteine protease ATG4B (Homo sapiens), Q9Y4P1; 340,000 compounds, 0.51% hits; in the data active = inhibition above about 40%
MBD2 inh: inhibitors of MBD2 binding to methylated DNA, primary screen, biochemical, TR-FRET, DNA-binding domain, human | Methyl-CpG-binding domain protein 2 (Homo sapiens), Q9UBB5 | MBD2 binding to methylated oligonucleotide | inhibition, % at 4.4 µM | 370,000 compounds, 0.31% hits; in the data active = inhibition above about 13%
Target sequence (Q9UBB5 whole entry, looked up, the tested form may be a part): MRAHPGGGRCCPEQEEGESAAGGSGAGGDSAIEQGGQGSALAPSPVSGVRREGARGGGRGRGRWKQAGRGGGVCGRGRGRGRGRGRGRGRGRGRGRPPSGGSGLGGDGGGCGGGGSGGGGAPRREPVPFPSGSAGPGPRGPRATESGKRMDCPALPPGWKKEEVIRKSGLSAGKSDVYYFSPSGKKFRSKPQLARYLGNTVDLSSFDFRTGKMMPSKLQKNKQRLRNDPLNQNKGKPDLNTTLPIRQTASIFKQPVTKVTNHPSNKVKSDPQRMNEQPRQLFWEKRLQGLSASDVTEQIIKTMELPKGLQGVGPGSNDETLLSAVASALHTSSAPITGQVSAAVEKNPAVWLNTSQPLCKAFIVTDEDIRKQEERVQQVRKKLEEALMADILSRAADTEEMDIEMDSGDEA
LEDGF integ inh: blockers of LEDGF/p75-dependent integrase strand transfer – biochemical, TR-FRET, high throughput, primary screen; HIV-1 integrase (with human LEDGF/p75); inhibition, % at 3.7 µM; TR-FRET IN-LEDGF/p75 DNA integration, Eu/Cy5; AID 743269, 2014; 370,000 compounds, 0.64% hits;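 active = inhibition above the screen-wide mean plus 3 SD, cut at about 13% in these data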;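 also: signal is the Cy5 over europium emission ratio at 671 and 618 nm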
CSN deneddyl inh: inhibitors of CSN-mediated cullin deneddylation, primary screen, biochemical, fluorescence polarization, uHTS | AID 651999, 2013 | 360,000 compounds, 0.38% hits | inhibition, % at 12.5 µM | COP9 signalosome complex subunit 5 (Homo sapiens), Q92905 | Purified CSN, SCF-Nedd8-OG deneddylation;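 active = pattern-corrected inhibition above about 35%, with an unprinted fluorescence ratio check between 0.5 and 1.5, limit read from the data, passing the limit was not always enough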
Target sequence (Q92905 whole entry, looked up, one chain of several): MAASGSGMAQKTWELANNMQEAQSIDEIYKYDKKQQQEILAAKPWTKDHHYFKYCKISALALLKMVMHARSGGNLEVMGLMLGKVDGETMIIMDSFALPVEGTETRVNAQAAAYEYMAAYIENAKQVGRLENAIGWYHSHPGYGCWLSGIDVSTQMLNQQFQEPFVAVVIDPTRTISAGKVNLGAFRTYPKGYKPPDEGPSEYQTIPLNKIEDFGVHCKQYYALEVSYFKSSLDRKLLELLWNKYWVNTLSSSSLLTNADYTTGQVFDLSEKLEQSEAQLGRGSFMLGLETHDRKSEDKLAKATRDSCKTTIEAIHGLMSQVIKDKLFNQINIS
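Assay system: purified human Csn5 enzyme expressed in HEK293T cells; measure: % inhibition; also added: SCFSkp2-Nedd8OG substrate at 10 nM final; technique: fluorescence polarization; times: reaction 90 min, room temperature; medium: Tris buffer pH 7.5, NaCl, DTT, Tween-20, trehalose, ovalbumin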
IN multimer up: HIV-1 IN multimer formation enhancers, counter-screen for LEDGF/p75 integration inhibitor project, biochemical, TR-FRET. activation, % at 7.7 µM. TR-FRET HIV-1 integrase multimerization. 2,000 compounds, 17% hits. AID 1053131, 2014. shares compounds with LEDGF integ inh; in the data active = activation above about 8.9%
TRFRET interf: TR-FRET optical interference artefacts, confirmation, artefact control for LEDGF/p75-dependent integration inhibitor project, biochemical, HIV-1 IN multimerization. shares compounds with LEDGF integ inh. TR-FRET optical interference counterscreen. inhibition, % at 7.7 µM. 2,000 tested, under 10 active. AID 1053135, 2014;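 active = inhibition above the mean over all tested compounds plus 3 SD, which no compound reached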
LEDGF integ conf: inhibitors of HIV-1 IN-LEDGF/p75 DNA integration, confirmation, biochemical, TR-FRET; TR-FRET LEDGF/p75-dependent HIV-1 integration; AID 1053136, 2014; 2,000 compounds, 36% hits; inhibition, % at 3.7 µM; shares compounds with LEDGF integ inh; in the data active = inhibition above about 14%
Hits are given with their value; 0 = inactive; - = not tested or not shown. Only some compounds are listed: those with a hit (about 3.1% of all), similar ones and a draw of the others.

SMILES | rCAG binder | UHRF1 binding | ATG4B inhibitor | MBD2 inh | LEDGF integ inh | CSN deneddyl inh | IN multimer up | TRFRET interf | LEDGF integ conf
Cc1ccc(NC(=O)CN(c2ccccc2F)S(C)(=O)=O)cc1 | 0 | 0 | 0 | 0 | 20.6 | 0 | 0 | 0 | 0
CCN(C[C@H]1N[C@@](C)(C(=O)OC)[C@H]2C(=O)N(C)C(=O)[C@@H]12)S(=O)(=O)c1ccc(C)cc1 | 0 | 0 | - | 0 | 34 | 0 | 0 | 0 | 0
CCc1c(Cc2ccccc2)ncn1CCc1ccccc1OC | 0 | 0 | - | 0 | 0 | - | - | - | -
O=C1C[C@H](c2ccc3ccccc3c2)N=C2N1/C(=C\c1ccccc1)[C@@H](c1ccccc1C(F)(F)F)N2Cc1ccc2c(c1)OCO2 | - | 0 | - | 0 | 0 | - | - | - | -
CS(=O)(=O)N(CC(=O)N1CCN(c2cccc(Cl)c2)CC1)c1cccc(F)c1 | 0 | 0 | 0 | 0 | 24 | 0 | 0 | 0 | 0
C=CCCC1(CCC)C(=O)/C(=C(\O)c2ccccc2)C(=O)C(CCC)=C1OC (stereo unspecified) | 0 | 0 | - | 0 | 0 | - | - | - | -
CCOC(=O)c1c(-c2ccc(OC)cc2)csc1NC(=O)CSc1ccccc1 | 0 | 0 | 0 | 0 | 0 | 0 | - | - | -
O=S1(=O)CC2c3ccccc3CN2CN1C1CCCC1 (stereo unspecified) | 0 | 0 | - | 0 | 0 | - | - | - | -
O=C(CCS(=O)(=O)c1ccccc1)Nc1nc(-c2ccccn2)cs1 | 0 | 0 | 0 | 0 | 0 | 0 | - | - | -
N#Cc1c(N)[nH]c(C(=O)c2ccccc2)c1-c1ccccc1Br | 0 | 0 | - | 0 | 31.9 | 0 | 0 | 0 | 0
Cn1cc(C(=O)Nc2ccc(F)c(Cl)c2)cn1 | 0 | 0 | 0 | 0 | 0 | 0 | - | - | -
CSc1ncccc1C(=O)N1CCCC(C(=O)c2ccc3ccccc3c2)C1 (stereo unspecified) | 0 | 0 | 0 | 0 | 15 | 0 | 0 | 0 | 0
Cc1ccc(Cc2c(-c3ccc(F)cc3)nc3c(C)cc(Br)cn23)cc1 | - | - | - | - | - | 0 | - | - | -
CCCS(=O)(=O)N1CCN(S(=O)(=O)c2ccccc2[N+](=O)[O-])CC1 | 0 | 0 | 0 | 0 | 0 | - | - | - | -
CC1(c2nnnn2Cc2ccccc2)CCCCC(=O)N1Cc1cccs1 (stereo unspecified) | 0 | 0 | - | 0 | 0 | - | - | - | -
COc1cc(/C=C2/C(=O)NN(c3ccc(F)cc3)C2=O)cc(Cl)c1O | 0 | 0 | 0 | 0 | 0 | 0 | - | - | -
CCN=C1S/C(=C\c2cc(Cl)c(OC)c(OC)c2)C(=O)N1CC | 0 | 0 | 0 | 0 | 17 | 0 | 0 | 0 | 0
COc1ccc(C(C)C)cc1S(=O)(=O)Nc1ccncc1 | 0 | 0 | 0 | 0 | 0 | 0 | - | - | -
Cn1nnc(NC(=S)NC(=O)/C=C/c2ccco2)n1 | 0 | 0 | 0 | 0 | 14 | 0 | 0 | 0 | 0
COC(=O)C1=C(C)N(Cc2ccc(C(F)(F)F)cc2)C(=NCc2ccc(C(F)(F)F)cc2)NC1c1ccccc1 (stereo unspecified) | 0 | 0 | - | 0 | 0 | - | - | - | -
CN(CCO)c1cccc2c1S(=O)(=O)N(Cc1cn(Cc3cccc(C(F)(F)F)c3)nn1)Cc1ccccc1O2 | 0 | 0 | - | 0 | 0 | - | - | - | -
CCC(CO)Oc1cc(NC(=O)c2ccc(N)cc2)c2ncn(C(C)C)c2c1 (stereo unspecified) | 0 | 0 | 0 | 0 | 13.9 | 0 | 0 | 0 | 24.8
NC(=O)c1sc2nc(-c3ccco3)ccc2c1N | 0 | 28 | 0 | 0 | 41 | 0 | 13 | 0 | 0
Cn1nnnc1SCC(=O)N1CCN(c2ccc(Cl)cc2)CC1 | 0 | 0 | 0 | 0 | 56.6 | 0 | 0 | 0 | 0
Cc1nc(N2N=C(c3ccc(Cl)cc3)CC2c2ccco2)sc1C(=O)N(C)C (stereo unspecified) | 0 | 0 | 0 | 0 | 0 | 0 | - | - | -
SMILES | rCAG binder | UHRF1 binding | ATG4B inhibitor | MBD2 inh | LEDGF integ inh | CSN deneddyl inh | IN multimer up | TRFRET interf | LEDGF integ conf
Cc1ccc(C(=O)Nc2nc(-c3ccccc3)c(-c3ccccc3)o2)cc1 | 0 | 0 | 0 | 0 | 20.6 | 0 | 0 | 0 | 22.5
CCC(COC)Oc1cc(NCc2ccccc2)c2ncn(C(C)C)c2c1 (stereo unspecified) | 0 | 0 | 0 | 0 | 26.5 | 0 | 0 | 0 | 29.6
CCCCc1cc(=O)oc2cc(OC3CCCCC3=O)ccc12 (stereo unspecified) | 0 | 0 | 0 | 0 | 18.2 | 0 | 0 | 0 | 0
Cc1cc(C=O)c(C)n1-c1ccc(Cl)c(C(=O)O)c1 | 0 | 46.7 | 0 | 0 | 20.6 | 0 | 0 | 0 | 20.6
NS(=O)(=O)c1ccc(CCNC(=O)c2ccc(Cl)nc2)cc1 | 0 | 0 | 0 | 0 | 15.9 | 0 | 0 | 0 | 0
O=S1(=O)CC2c3ccc(F)cc3CN2CN1CCc1ccccc1 (stereo unspecified) | 0 | 0 | - | 0 | 0 | - | - | - | -
CCOc1ncccc1C(=O)N1CCN(S(=O)(=O)c2ccccc2)CC1 | 0 | 0 | 0 | 0 | 0 | 0 | - | - | -
CSC1(SC2=NCCN2)SC2(NCCN2)S1 | 0 | 0 | 0 | 0 | 22.7 | 0 | 0 | 0 | 0
Nc1c(C(=O)NCC(O)c2ccccc2)cnn1-c1ccccc1 (stereo unspecified) | 0 | 0 | - | 0 | 0 | - | - | - | -
O=C(CSc1nnc(-c2cccc(S(=O)(=O)N3CCCC3)c2)n1-c1ccccc1)Nc1ccc(C(=O)O)cc1 | 0 | 0 | 0 | 0 | 0 | 0 | - | - | -
CCn1c(=O)[nH]n(C/C(C)=C\c2c[n+](Cc3ccc4c(c3)OCO4)c(N)[nH]2)c1=O | - | 0 | - | 0 | 0 | - | - | - | -
COc1ccc(NC(=O)N2CCC(N(C)CCC(C)C)CC2)cc1OC | 0 | 0 | - | 0 | 0 | - | - | - | -
O=c1c2ccccc2nc2n1CCC2 | 0 | 0 | 0 | 0 | 15.2 | 0 | 0 | 0 | 33.8
O=C(NCC(c1cccs1)N1CCOCC1)c1ccc(Cl)c([N+](=O)[O-])c1 (stereo unspecified) | 0 | 0 | 0 | 0 | 0 | 0 | - | - | -
O=c1[nH]c2cc3c(cc2cc1CN(Cc1nnnn1CC1CCCO1)C1CCCCC1)OCO3 (stereo unspecified) | 0 | 0 | 0 | 0 | 18 | 0 | 0 | 0 | 0
CC1=NN(c2ccccc2)C(=O)/C1=C/c1cccc(C)c1 | 0 | 0 | 0 | 0 | 16 | 0 | 0 | 0 | 0
COc1ccc2nc(NC(=S)N(C)C)sc2c1 | 0 | 0 | 0 | 0 | 17 | 0 | 0 | 0 | 16
